In ChEMBL document CHEMBL1833887, “Synthesis and evaluation of 7-substituted 4-aminoquinoline analogues for antimalarial activity” (J Med Chem, 2011):
Converted amounts (≈) assume the structure as drawn.

Columns and labels:
Plasmodium falciparum [1] = test: Antimalarial activity against chloroquine-sensitive Plasmodium falciparum 3D7 infected in human erythrocytes assessed as reduction in parasitemia after 72 hrs by spectrophotometry; format: functional, organism-based; settings: 3D7, 72 h
[2] = Ratio of EC50 for human HepG2 cells to EC50 for Plasmodium falciparum K1 infected in human erythrocytes
[3] = Permeability of the compound at pH 7.4 after 30 mins by PAMPA; format: ADME; settings: read-out: permeability
Summary of the method: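 PAMPA at pH 7.4. A 10 mM DMSO stock is diluted into system solution buffer; its UV spectrum serves as reference. Membrane painted with GIT lipid, acceptor chamber holds acceptor solution buffer. Sandwich stirred for 30 min, aqueous boundary layer set to 40. Donor and acceptor UV spectra read at 250–500 nm. Permeability coefficient from the AUCs of reference, donor and acceptor. Single experiment in triplicate.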

HepG2 = test: Cytotoxicity against human HepG2 cells assessed as intracellular ATP level after 72 hrs by Celltiter-Glo luminescent assay; format: cell-based; settings: HepG2, 72 h
Plasmodium falciparum [4] = test: Ratio of EC50 for chloroquine-resistant Plasmodium falciparum K1 infected in human erythrocytes to EC50 for chloroquine-sensitive Plasmodium falciparum 3D7 infected in human erythrocytes; format: functional
Plasmodium falciparum [5] = test: Antimalarial activity against chloroquine-resistant Plasmodium falciparum K1 infected in human erythrocytes assessed as reduction in parasitemia after 72 hrs by spectrophotometry; format: functional, organism-based; settings: K1, 72 h
[6] = Dissociation constant, pKa of the compound; format: physicochemical
[7] = Solubility of the compound at pH 7.4 after 18 hrs by UV spectroscopic analysis; format: physicochemical; settings: buffer
Summary of the method: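 Kinetic solubility. A 10 mM stock is diluted 1:100 into PBS pH 7.4 and incubated 18 h at room temperature, then filtered; the filtrate is mixed 1:1 with 1-propanol. UV spectrum (250–500 nm) compared by AUC with a 1-propanol/PBS reference. Single experiment in triplicate.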

[8] = Ratio of EC50 for human HepG2 cells to EC50 for Plasmodium falciparum 3D7 infected in human erythrocytes

| Structure (SMILES) | EC50 (Plasmodium falciparum [1]) [nM] | Ratio EC50 [2] | Papp at 0.5 h [3] [×10⁻⁶ cm/s] | EC50 (HepG2) [nM] | Ratio EC50 (Plasmodium falciparum [4]) | EC50 (Plasmodium falciparum [5]) [nM] | pKa [6] | solubility at 18 h [7] [µM] | Ratio EC50 [8] |
| --- | --- | --- | --- | --- | --- | --- | --- | --- | --- |
| Cc1cc(C)cc(Cc2ccc3c(NCCCNCc4ccc5c(c4)OCO5)ccnc3c2)c1 | 41 | 2.2 | 23 | 2250 | 25.6 | 1040 | 9.47 | 4.2 (≈ 1.91 µg/mL) | 55.5 |
| N#Cc1ccc(Cc2ccc3c(NCCCNCc4ccc5c(c4)OCO5)ccnc3c2)cc1 | 23 | 2 | 23 | 6080 | 136.4 | 3070 | 9.47 | 4.2 (≈ 1.89 µg/mL) | 270.2 |
| COc1ccc(F)cc1CNCCCNc1ccnc2cc(Cc3ccc(F)cc3Cl)ccc12 | 208 | 2.2 | 23 | 2460 | 5.4 | 1110 | 9.47 | 4.2 (≈ 2.02 µg/mL) | 11.8 |
| COc1ccc(F)cc1CNCCCNc1ccnc2cc(Cc3cccc(C(F)(F)F)c3)ccc12 | 40 | 1.3 | 23 | 440 | 8.1 | 323 | 9.47 | 4.2 (≈ 2.09 µg/mL) | 11 |
| COc1ccccc1Oc1ccc2c(NCCCNCc3ccc4c(c3)OCO4)ccnc2c1 | 14 | 11 | 317 | 5900 | 37.7 | 517 | 9.28 | 14.5 (≈ 6.63 µg/mL) | 427 |
| c1coc(CNCCCNc2ccnc3cc(C4CCCCC4)ccc23)c1 | 118 | 1.2 | 23 | 4760 | 33.1 | 3900 | 9.47 | 4.2 (≈ 1.53 µg/mL) | 40.4 |
| Fc1ccc(-c2ccc3c(NCCCNCc4ccco4)ccnc3c2)cc1 | 32 | 113.2 | 237 | 7760 | 2.1 | 69 | 9.47 | 32 (≈ 12 µg/mL) | 240.4 |
| COc1ccc(F)cc1CNCCCNc1ccnc2cc(Cc3ccc4c(c3)OCO4)ccc12 | 31 | 255.8 | 237 | 6040 | 0.8 | 24 | 9.47 | 32 (≈ 15.2 µg/mL) | 194.7 |
| COc1ccc(F)cc1CNCCCNc1ccnc2cc(Cc3ccc(C#N)cc3)ccc12 | 28 | 7.9 | 23 | 6050 | 27.5 | 770 | 9.47 | 4.2 (≈ 1.91 µg/mL) | 216.2 |
| c1ccc(CCc2ccc3c(NCCCNCc4ccco4)ccnc3c2)cc1 | 46 | 5.5 | 23 | 16000 | 63.7 | 2930 | 9.47 | 4.2 (≈ 1.62 µg/mL) | 347.8 |
| COc1ccc(F)cc1CNCCCNc1ccnc2cc(CC(C)C)ccc12 | 89 | 1.4 | 23 | 2900 | 23.9 | 2120 | 9.47 | 4.2 (≈ 1.66 µg/mL) | 32.7 |
| c1ccc(CCc2ccc3c(NCCCNCc4ccc5c(c4)OCO5)ccnc3c2)cc1 | 13 | 3.2 | 23 | 4980 | 117.1 | 1530 | 9.47 | 4.2 (≈ 1.85 µg/mL) | 380.3 |
| N#Cc1ccc(Cc2ccc3c(NCCCNCc4ccco4)ccnc3c2)cc1 | 39 | 20.7 | 23 | 7910 | 9.7 | 382 | 9.47 | 4.2 (≈ 1.67 µg/mL) | 201.9 |
| FC(F)(F)c1cccc(Cc2ccc3c(NCCCNCc4ccc5c(c4)OCO5)ccnc3c2)c1 | 39 | 1.7 | 23 | 2200 | 33.5 | 1310 | 9.47 | 4.2 (≈ 2.07 µg/mL) | 56.1 |
